In ChEMBL document CHEMBL1143734, “Design, synthesis, binding, and molecular modeling studies of new potent ligands of cannabinoid receptors” (Bioorg Med Chem, 2007) one finds Ki, IC50 and Ratio Ki data, which are given here for 17 compounds.

For experiment [1], the target named is T1, Cannabinoid receptor 1 (Homo sapiens, UniProt P21554). Nature of the experiment: (§1) Displacement of [3H]CP-55940 from human CB1 receptor expressed in HEK cells. The class given is cell-based, HEK293.
Experiment [2] deals with T2, Fatty-acid amide hydrolase 1 (Rattus norvegicus, UniProt P97612).
T2 sequence (P97612 whole entry): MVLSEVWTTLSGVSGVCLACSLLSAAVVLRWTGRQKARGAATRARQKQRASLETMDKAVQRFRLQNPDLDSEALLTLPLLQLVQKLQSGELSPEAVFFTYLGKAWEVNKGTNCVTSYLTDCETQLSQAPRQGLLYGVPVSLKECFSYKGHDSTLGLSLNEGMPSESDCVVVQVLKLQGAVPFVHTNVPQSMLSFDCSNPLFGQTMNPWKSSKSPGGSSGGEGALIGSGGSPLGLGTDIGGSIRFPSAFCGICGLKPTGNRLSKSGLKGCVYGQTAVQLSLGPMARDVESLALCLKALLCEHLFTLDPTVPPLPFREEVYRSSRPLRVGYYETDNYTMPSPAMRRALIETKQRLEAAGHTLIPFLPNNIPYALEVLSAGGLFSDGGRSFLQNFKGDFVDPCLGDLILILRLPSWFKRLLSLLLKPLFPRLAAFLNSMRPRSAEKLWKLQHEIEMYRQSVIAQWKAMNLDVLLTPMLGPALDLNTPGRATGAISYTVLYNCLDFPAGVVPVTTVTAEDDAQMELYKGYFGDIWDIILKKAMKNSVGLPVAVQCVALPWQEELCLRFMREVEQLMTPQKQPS
The experiment is described as follows: Inhibition of rat brain FAAH assessed as inhibition of [14C]anandamide hydrolysis. In short, it runs like this:
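Rat brain membranes incubated with [14C]anandamide (6 µM) and increasing compound concentrations in 50 mM Tris–HCl, pH 9, for 30 min at 37 °C. Mixture extracted with 2 volumes CHCl3/CH3OH (2:1). [14C]ethanolamine in the aqueous phase counted by scintillation. IC50 is the mean of n = 3 experiments.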

A further experiment addresses Cannabinoid receptor 2 (Homo sapiens, UniProt P34972). Nature of the experiment: Displacement of [3H]CP-55940 from human CB2 receptor expressed in HEK cells. The class given is cell-based, HEK293. In short, it runs like this: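 Preliminary screen at 5, 10 and 25 µM, then a complete displacement curve if binding fell by >50% at 10 µM. IC50 converted to Ki using Cheng–Prusoff. Mean of 3 separate experiments.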
(In a radioligand displacement assay an active substance lowers the binding of a labelled ligand.)

Experiment [3] addresses Cannabinoid receptor (Homo sapiens) (UniProt P34972+P21554). The experiment is described as follows: Selectivity for human CB1 receptor over human CB2 receptor. It is filed as protein assay.
For experiment [4], the target named is T1, Cannabinoid receptor 1. The experiment is described as §1. It is filed as cell-based, HEK293. The essentials: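 Membranes from HEK cells transfected with human CB1. Screen at 5, 10 and 25 µM, then full dose–response for compounds displacing >50% at 10 µM. […] Ki derived from IC50 by Cheng–Prusoff. Means of n = 3 separate experiments.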
The source holds these as a separate data set.

Structures are written as SMILES.

T1 sequence (P21554 whole entry): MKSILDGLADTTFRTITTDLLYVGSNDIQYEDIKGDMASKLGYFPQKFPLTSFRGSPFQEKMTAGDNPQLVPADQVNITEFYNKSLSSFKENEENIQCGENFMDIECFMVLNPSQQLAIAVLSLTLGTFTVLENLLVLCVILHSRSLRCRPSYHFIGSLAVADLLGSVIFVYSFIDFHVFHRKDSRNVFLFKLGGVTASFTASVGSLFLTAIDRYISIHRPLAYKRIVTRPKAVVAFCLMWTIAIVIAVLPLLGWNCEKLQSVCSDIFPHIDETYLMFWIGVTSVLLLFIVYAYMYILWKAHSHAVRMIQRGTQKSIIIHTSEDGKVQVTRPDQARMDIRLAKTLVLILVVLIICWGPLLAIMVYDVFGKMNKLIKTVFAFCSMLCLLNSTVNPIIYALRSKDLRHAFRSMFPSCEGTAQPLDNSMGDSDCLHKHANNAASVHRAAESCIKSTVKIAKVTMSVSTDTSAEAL
Chain of Cannabinoid receptor (Homo sapiens) (P21554 whole entry, looked up): as the sequence (P21554 whole entry) above
Chain of Cannabinoid receptor (Homo sapiens) (P34972 whole entry, looked up): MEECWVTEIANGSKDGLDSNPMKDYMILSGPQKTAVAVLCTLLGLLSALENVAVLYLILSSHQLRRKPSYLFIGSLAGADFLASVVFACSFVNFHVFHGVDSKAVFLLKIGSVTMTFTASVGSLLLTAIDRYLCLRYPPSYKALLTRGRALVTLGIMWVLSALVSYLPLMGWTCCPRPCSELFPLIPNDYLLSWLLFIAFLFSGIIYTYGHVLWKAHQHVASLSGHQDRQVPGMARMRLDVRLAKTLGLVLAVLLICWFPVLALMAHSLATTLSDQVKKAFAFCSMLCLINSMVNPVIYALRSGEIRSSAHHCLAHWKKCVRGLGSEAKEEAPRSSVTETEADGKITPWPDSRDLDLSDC
Chain of Cannabinoid receptor 2 (P34972 whole entry): as the sequence (P34972 whole entry, looked up) above

Broadly, the Ki is the equilibrium dissociation constant of an inhibitor or competing ligand from its target. A high value points to weaker binding. In general, IC50 refers to the concentration at which inhibition is half-maximal. Turning to `CCCCCc1cc(O)cc(OCCCCCCCC(=O)NCCO)c1`, the Ki was found to be 130 nM at Cannabinoid receptor 1 [1] and 390 nM on Cannabinoid receptor 2. In experiment [2], the IC50 was above 50000 nM.
`CCCCCc1cc(O)cc(OCCCCCCCCCCC(=O)NCCc2ccc(O)c(O)c2)c1`: the Ki at Cannabinoid receptor 1 [1] amounted to 560 nM. Moreover, the IC50 on Cannabinoid receptor 2 is above 10000 nM.
As to `CCCCCCc1c(O)cccc1OCCCCCCCCCCC(=O)NCc1ccc(OC)c(O)c1`, the results for the Ki on Cannabinoid receptor 1 [1] and on Cannabinoid receptor 2 were 2820 nM and 2100 nM, respectively. Also, in experiment [2], the IC50 is 50000 nM.
With `CCCCCc1cc(O)cc(OCCCCCCCC(=O)NC2CC2)c1`, the Ki at Cannabinoid receptor 1 [1] worked out at 16 nM; at Cannabinoid receptor 2 it was 39 nM. In addition, the IC50 in experiment [2] is above 50000 nM. Besides, the Ratio Ki in experiment [3] is 0.33.
In the same order, the values of `CCCCCc1cc(O)cc(OCCCCCCCCCCC(=O)NCc2ccc(OC)c(O)c2)c1` are 2100 nM, 1650 nM, 10000 nM and 1.3.
Consider `CCCCCc1cc(O)cc(OCCCCCCCCCCC(=O)NCC2CC2)c1`, for which the Ki on Cannabinoid receptor 1 [1] amounted to 510 nM; on Cannabinoid receptor 2 it was 80 nM. The IC50 in experiment [2] was above 50000 nM. Also, the Ratio Ki in experiment [3] is 6.4.
In the case of `CCCCCCc1ccc(OCCCCCCCCCCC(=O)NCC2CC2)cc1O`, the IC50 in experiment [2] was above 50000 nM; at Cannabinoid receptor 1 [4], above 10000 nM. On Cannabinoid receptor 2, affinity was put at a Ki of 2900 nM.
Consider `CCCCCCc1ccc(OCCCCCCCCCCC(=O)NCc2ccc(OC)c(O)c2)cc1O`, for which the IC50 in experiment [2] was above 50000 nM; at Cannabinoid receptor 2 it was above 10000 nM; on Cannabinoid receptor 1 [4], above 10000 nM. Besides, the Ratio Ki in experiment [3] is 1.3.
Consider `CCCCCCc1c(O)cccc1OCCCCCCCC(=O)NCCO`, for which the Ki on Cannabinoid receptor 1 [1] was determined as 260 nM; on Cannabinoid receptor 2 it was 3940 nM. Also, the IC50 in experiment [2] was found to be 25000 nM. Further, the Ratio Ki in experiment [3] turned out to be 0.07.
In the case of `CCCCCCc1ccc(OCCCCCCCCCCC(=O)NCCc2ccc(O)c(O)c2)cc1O`, the IC50 on Cannabinoid receptor 2 and on Cannabinoid receptor 1 [4] was above 10000 nM throughout.
For `CCCCCCc1ccc(OCCCCCCCC(=O)NC2CC2)cc1O`, the Ki on Cannabinoid receptor 1 [1] came out at 56 nM; at Cannabinoid receptor 2 it was 280 nM. Besides, in experiment [2], the IC50 was above 50000 nM. Also, the Ratio Ki in experiment [3] amounted to 0.2.
For `CCCCCc1cc(O)cc(OCCCCCCCCCCCC(=O)NCCO)c1` the same measures were 60 nM, 39 nM, above 50000 nM and 1.5.
`CCCCCCc1ccc(OCCCCCCCC(=O)NCCO)cc1O`: the Ki at Cannabinoid receptor 1 [1] came out at 190 nM; on Cannabinoid receptor 2 it was 2400 nM. For the same compound, the IC50 in experiment [2] worked out at 50000 nM. In addition, the Ratio Ki in experiment [3] was 0.08.
With `CCCCCCc1ccc(OCCCCCCCCCCCC(=O)NCCO)cc1O`, the IC50 in experiment [2] is 10000 nM; at Cannabinoid receptor 2, above 10000 nM; on Cannabinoid receptor 1 [4], above 10000 nM.
As to `CCCCCCc1ccc(OCCCCCCCCCCCC(=O)NC2CC2)cc1O`, the IC50 in experiment [2] was above 50000 nM; at Cannabinoid receptor 1 [4], above 10000 nM. At Cannabinoid receptor 2, this compound yielded a Ki of 3940 nM.
For the compound `CCCCCCc1c(O)cccc1OCCCCCCCC(=O)NC1CC1`, the Ki was 310 nM on Cannabinoid receptor 1 [1] and 1800 nM at Cannabinoid receptor 2. Moreover, the IC50 in experiment [2] came to 50000 nM. Further, the Ratio Ki in experiment [3] was 0.17.
In the same order, the values of `CCCCCc1cc(O)cc(OCCCCCCCCCCCC(=O)NC2CC2)c1` are 750 nM, 310 nM, 50000 nM and 2.4.
